Laboratory results published in article PMC10395004 (European journal of pharmaceutical sciences : official …, 2022).
Where a name gives a salt, the structure may show the parent alone. Read-outs that look alike come from different tables or passages of the source.

Tests used:
[1] = format: in vivo, mice; details: for CL/F / Vd/F / AUC(0-t) / MRT last / MRT inf / half-life / Cmax / Tmax / increase of metabolite AUC by propranolol: DLX 12 mg/kg p.o.; for CL/F / Vd/F / AUC(0-inf) / AUC(0-t) / MRT last / MRT inf / half-life / Cmax / Tmax / increase of metabolite AUC by propranolol: plasma; for AUC(0-inf) / AUC(0-t) / MRT last / MRT inf / half-life / Cmax / Tmax: male, mouse, po, 12 mg/kg; for AUC(0-t): AUC0-t; for MRT last: MRT0-t; for MRT inf: MRT0-∞; for increase of metabolite AUC by propranolol: peak area
In short: (§1)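 16 h later they received DLX 12 mg/kg p.o. in 0.5% methyl cellulose. Tail-vein blood (heparin) was taken at 0–24 h (9 points) and spun to plasma. Plasma was methanol-precipitated with IS and run by LC-MS against a DLX standard curve. Parameters came from noncompartmental analysis; ratios were taken between group means.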

Cyp2d = format: in vivo, mice; details: male, mouse, plasma, po, 12 mg/kg
In short: as §1

[2] = format: in vivo, mice
[3] = Cyp1a2-KO mice, Cyp2d+I (propranolol 30 mg/kg 16 h before)
[4] = Cyp1a2-KO mice, control (vehicle)
[5] = WT mice, Cyp2d+I (propranolol 30 mg/kg 16 h before)
[6] = Cyp1a2-KO, Cyp1a2-KO mice, Cyp2d+I (propranolol 30 mg/kg 16 h before)
[7] = Cyp1a2-KO, Cyp1a2-KO mice, control (vehicle)
[8] = KO + control compared with WT + control, not statistically significant
[9] = KO + inhibitor compared to KO + control
[10] = WT + inhibitor compared to WT + control

SMILES: CNCC[C@H](Oc1cccc2ccccc12)c1cccs1 [DLX, (3S)-N-methyl-3-(1-naphthyloxy)-3-(2-thienyl)propan-1-amine]
- AUC0-t ratio Cyp2d+I/Control ([1]; Cyp1a2-KO mice): 2.29
- AUC0-∞ ratio Cyp2d+I/Control ([1]; Cyp1a2-KO mice): 2.26
- CL/F ratio Cyp2d+I/Control ([1]; Cyp1a2-KO mice): 0.40
- Cmax ratio Cyp2d+I/Control ([1]; Cyp1a2-KO mice): 3.95
- MRT0-t ratio Cyp2d+I/Control ([1]; Cyp1a2-KO mice): 0.80
- MRT0-∞ ratio Cyp2d+I/Control ([1]; Cyp1a2-KO mice): 0.76
- T1/2 ratio Cyp2d+I/Control ([1]; Cyp1a2-KO mice): 0.83
- Tmax ratio Cyp2d+I/Control ([1]; Cyp1a2-KO mice): 0.40
- Vd/F ratio Cyp2d+I/Control ([1]; Cyp1a2-KO mice): 0.30
- CL/F [1, 3]: 2.94 ± 0.34 mg/(hr*μmol/L)/kg
- Vd/F [1, 3]: 15.44 ± 1.71 mg/(μmol/L)/kg
- CL/F [1, 4]: 7.32 ± 1.60 mg/(hr*μmol/L)/kg
- Vd/F [1, 4]: 51.03 ± 18.18 mg/(μmol/L)/kg
- increase of AUC0-t by propranolol ([1]; KO + inhibitor vs KO + control): 129%
- increase of Cmax by propranolol ([1]; KO + inhibitor vs KO + control): 295%
- AUC0-t KO control/WT control ratio ([1]; KO control vs WT control): 0.89
- AUC0-∞ KO control/WT control ratio ([1]; KO control vs WT control): 0.89
- CL/F KO control/WT control ratio ([1]; KO control vs WT control): 1.18
- Cmax KO control/WT control ratio ([1]; KO control vs WT control): 0.56
- MRT0-t KO control/WT control ratio ([1]; KO control vs WT control): 1.14
- MRT0-∞ KO control/WT control ratio ([1]; KO control vs WT control): 1.16
- T1/2 KO control/WT control ratio ([1]; KO control vs WT control): 1.04
- Tmax KO control/WT control ratio ([1]; KO control vs WT control): 1.81
- Vd/F KO control/WT control ratio ([1]; KO control vs WT control): 1.28
- increase of AUC0-t by propranolol ([1]; WT + inhibitor vs WT + control): 304%
- increase of Cmax by propranolol ([1]; WT + inhibitor vs WT + control): 177%
- AUC0-t ratio Cyp2d+I/Control ([1]; WT mice): 4.04
- AUC0-∞ ratio Cyp2d+I/Control ([1]; WT mice): 4.01
- CL/F ratio Cyp2d+I/Control ([1]; WT mice): 0.30
- Cmax ratio Cyp2d+I/Control ([1]; WT mice): 2.78
- MRT0-t ratio Cyp2d+I/Control ([1]; WT mice): 1.10
- MRT0-∞ ratio Cyp2d+I/Control ([1]; WT mice): 1.04
- T1/2 ratio Cyp2d+I/Control ([1]; WT mice): 0.76
- Tmax ratio Cyp2d+I/Control ([1]; WT mice): 0.91
- Vd/F ratio Cyp2d+I/Control ([1]; WT mice): 0.26
- increase of AUC of DLX by propranolol ([1]; WT mice): 3 folds
- CL/F [1, 5]: 1.88 ± 0.60 mg/(hr*μmol/L)/kg
- Vd/F [1, 5]: 10.27 ± 5.02 mg/(μmol/L)/kg
- CL/F ([1]; WT mice, control (vehicle)): 6.19 ± 0.97 mg/(hr*μmol/L)/kg
- Vd/F ([1]; WT mice, control (vehicle)): 39.87 ± 9.28 mg/(μmol/L)/kg
- AUC(0-inf) ([1]; Cyp1a2-KO): 1.89 ± 0.39 µM·h
- AUC(0-t) [1, 6]: 4.23 ± 0.56 µM·h
- AUC(0-t) [1, 7]: 1.85 ± 0.39 µM·h
- MRT last [1, 6]: 4.61 ± 0.29 h
- MRT last [1, 7]: 5.73 ± 0.22 h
- MRT inf [1, 6]: 4.83 ± 0.27 h
- MRT inf [1, 7]: 6.39 ± 0.26 h
- half-life ([1]; Cyp1a2-KO, T1/2, Cyp1a2-KO mice, Cyp2d+I (propranolol 30 mg/kg 16 h before)): 3.66 ± 0.24 h
- half-life ([1]; Cyp1a2-KO, T1/2, Cyp1a2-KO mice, control (vehicle)): 4.43 ± 0.64 h
- AUC(0-inf) [1]: 2.12 ± 0.4 µM·h
- AUC(0-t) [1, 5]: 8.45 ± 2.46 µM·h
- AUC(0-t) ([1]; WT mice, control (vehicle)): 2.09 ± 0.41 µM·h
- Cmax [1, 3]: 790 ± 210 nM
- Cmax [1, 4]: 200 ± 20 nM
- Cmax [1, 5]: 1000 ± 210 nM
- Cmax ([1]; WT mice, control (vehicle)): 360 ± 50 nM
- MRT last [1, 5]: 5.51 ± 0.16 h
- MRT last ([1]; WT mice, control (vehicle)): 5.02 ± 0.18 h
- MRT inf [1, 5]: 5.75 ± 0.21 h
- MRT inf ([1]; WT mice, control (vehicle)): 5.52 ± 0.34 h
- half-life ([1]; T1/2, WT mice, Cyp2d+I (propranolol 30 mg/kg 16 h before)): 3.32 ± 0.52 h
- half-life ([1]; T1/2, WT mice, control (vehicle)): 4.28 ± 0.41 h
- Tmax [1, 3]: 1 ± 0.35 h
- Tmax [1, 4]: 2.5 ± 0.5 h
- Tmax [1, 5]: 1.25 ± 0.25 h
- Tmax ([1]; WT mice, control (vehicle)): 1.38 ± 0.38 h
- AUC(0-inf) (Cyp2d; Cyp1a2-KO): 4.27 ± 0.57 µM·h
- AUC(0-inf) (Cyp2d): 8.5 ± 2.45 µM·h
- decrease of DLX level in liver [2, 8]: 48%
- decrease of DLX level in lung [2, 8]: 31%
- increase of DLX level in kidney [2, 8]: 62%
- increase of DLX levels in brain and testis [2, 8]: around 25%
- increase of DLX level in liver [2, 9]: 3 folds
- increase of DLX levels in other tissues (than liver) [2, 9]: around 1.5 folds
- elevation of DLX level in liver by Cyp2d inhibitor ([2]; KO mice (discussion)): 4.0 folds
- increase of DLX level in kidney by Cyp2d inhibitor ([2]; KO mice (discussion)): 3.9 folds
- increase of DLX level in kidney [2, 10]: Three-fold
- increase of DLX levels in epididymis, testis and brain [2, 10]: 1–2 folds
- increase of DLX levels in liver and spleen [2, 10]: around 90%
- elevation of DLX level in liver by Cyp2d inhibitor ([2]; WT mice (discussion)): 1.9 folds
- increase of DLX level in kidney by Cyp2d inhibitor ([2]; WT mice (discussion)): 2.5 folds

SMILES: O=S(=O)(O)Oc1cccc2ccccc12 [M28, 1-naphthol sulfate]
- increase of metabolite AUC by propranolol ([1]; KO mice): 73%
- increase of metabolite AUC by propranolol ([1]; WT mice): 103%
- increase of metabolite abundance in kidney by Cyp2d inhibitor ([2]; WT + inhibitor vs WT + control, or KO + inhibitor vs KO + control): over 65%
